In the library only some 1.5% were active in any assay of this set; here they are far more common.
CCR6 antag: CCR6 (human) receptor antagonism. AID 493098. inhibition, % at 20 µM. 0.49% of 340,000 active. CHO-K1 CCR6 PathHunter beta-arrestin, luminescence, CCL20-stimulated;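 active = compounds whose inhibition of the agonist-driven luminescence signal at 20 µM reaches about 50%, limit read from the data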;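 note: cells stimulated with CCL20 at 14 nM final; plate controls were DMSO with CCL20 for no effect and DMSO without agonist for full effect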
Target sequence (P51684 whole entry, looked up): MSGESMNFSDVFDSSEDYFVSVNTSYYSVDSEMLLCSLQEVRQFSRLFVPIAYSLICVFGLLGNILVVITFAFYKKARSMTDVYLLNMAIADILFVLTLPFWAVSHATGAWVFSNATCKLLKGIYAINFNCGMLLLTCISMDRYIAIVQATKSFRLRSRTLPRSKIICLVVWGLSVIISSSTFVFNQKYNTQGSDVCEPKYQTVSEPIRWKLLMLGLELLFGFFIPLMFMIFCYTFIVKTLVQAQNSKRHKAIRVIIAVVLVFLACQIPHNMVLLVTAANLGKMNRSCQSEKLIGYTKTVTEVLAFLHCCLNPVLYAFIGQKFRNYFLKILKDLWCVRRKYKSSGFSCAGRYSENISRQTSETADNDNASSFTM
APJ ag: agonists of human APJ apelin receptor. P35414. CHO-K1 APJ PathHunter beta-arrestin, luminescence; 0% DMSO wells, 100% apelin. activation, % at 20 µM. 0.11% of 330,000 active. AID 2520;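 active = activation more than six SD over the plate average, tested at 20 µM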;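 note: 0% = DMSO alone and 100% = apelin-13 at 10 nM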
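Material: engineered CHO-K1 APJ arrestin reporter cells; amount: 1000 CHO-K1 reporter cells seeded per well; incubation: compound stimulation 90 min at 25 °C, detection 60 min; signal: luminescent beta-gal fragment complementation, chemiluminescent substrate; read-out basis: APJ agonist activity; controls: DMSO-only wells as negative, 10 nM Apelin-13 as positive control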
APJ antagonist: blocks the human apelin receptor APJ. CHO-K1 APJ beta-arrestin complementation, luminescence. P35414. inhibition, % at 20 µM. 0.32% of 330,000 active;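 active = inhibition above about 40% at 20 µM, limit read from the data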;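 note: cells challenged with 10 nM apelin-13 agonist together with compound; plate controls were apelin-13 plus DMSO wells for no effect and DMSO wells lacking apelin-13 for full effect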
EBI2 antag: EBI2 (human) antagonism. inhibition, % at 5 µM. P32249. EBI2 beta-arrestin recruitment, luminescence, 7a,25-OHC stimulated. 0.81% of 360,000 active; in the data active = inhibition above about 38%;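 note: enzyme fragment complementation signal reports receptor beta-arrestin coupling in cells; 0% = agonist plus DMSO wells and 100% = wells without agonist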
CXCR6 inh: inhibitors of human CXCR6 receptor. O00574. 0.36% of 360,000 active. inhibition, % at 20 µM. CHO-K1 PathHunter CXCR6 beta-arrestin, luminescence; in the data active = inhibition above about 34%, passing the limit was not always enough;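 note: antagonist mode with CXCL16 agonist at 10 nM final; 0% = 10 nM CXCL16 with DMSO and 100% = unstimulated wells without agonist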
EBI2 conf: EBI2 (human) antagonism, single concentration confirmation. 29% of 2,400 active. shares compounds with EBI2 antag. EBI2 beta-arrestin luminescence, 7a,25-OHC antagonism. inhibition, % at 5 µM;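 active = inhibition of at least 50%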
EBI2 ag: counter-screen for EBI2 antagonists: EBI2 agonist activity | shares compounds with EBI2 antag | EBI2-expressing cells, agonist mode, luminescence, 60 min; 0% vehicle, 100% 7α,25-dihydroxycholesterol control | activation, % at 5 µM | 2,400 tested, under 10 active | AID 652000;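 active = activation of at least 50%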
bGal cs: inhibits E. coli beta-galactosidase, counter-screen for EBI2 antagonists | shares compounds with EBI2 antag | purified beta-galactosidase, luminescent Galacton Star, 15 min | inhibition, % at 5 µM | 1% of 2,400 active | AID 652176;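 active = replicate-average signal at least 3 plate SD below neutral wells, shown as high inhibition, flagging enzyme-inhibiting false positives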;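 note: 0% = DMSO wells with enzyme and 100% = wells lacking enzyme; higher means stronger loss of beta-gal luminescence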
* hit, by the source's call.

For CCN(C)C1CN(Cc2cn(Cc3ccc(Cl)cc3)nn2)S(=O)(=O)C1 (stereo not given) the results were EBI2 antag -11 and CXCR6 inh -1.
For N#Cc1ccc(C(=O)N2CCN(S(=O)(=O)c3ccc(Cl)s3)CC2)cc1 the results were CCR6 antag 20, APJ ag 3, APJ antagonist 32, EBI2 antag 56*, CXCR6 inh -5, EBI2 conf 31, EBI2 ag 0 and bGal cs 7.
`O=C(Nc1ccc2ccccc2c1)[C@@H]1C[C@H]1[C@@H](NP(=O)(c1ccccc1)c1ccccc1)c1ccccc1` gave CCR6 antag 4, APJ ag -6, APJ antagonist 11, EBI2 antag 59*, CXCR6 inh 6, EBI2 conf 11, EBI2 ag -1 and bGal cs -13.
CCCCNC(=O)C1C(c2ccc(C(F)(F)F)cc2)=Nc2ccccc2N1C(=O)C1CCN(C(C)=O)CC1 (stereo not given) was read as EBI2 antag -2.
C=CCN1C(=O)/C(=C/c2ccccc2)S/C1=N/c1nccs1 was read as CCR6 antag 17, APJ ag -2, APJ antagonist -13, EBI2 antag 57*, CXCR6 inh 3, EBI2 conf 47, EBI2 ag 3 and bGal cs 4.
`COc1ccc(CNc2ccccc2)cc1Br` gave CCR6 antag 21, APJ ag -4, APJ antagonist 16, EBI2 antag -5 and CXCR6 inh 2.
`O=C(N/N=C/c1ccc(Cl)cc1Cl)c1cccc(N2CCCC2=O)c1` gave CCR6 antag 0, APJ ag -3, APJ antagonist -4, EBI2 antag 18 and CXCR6 inh -4.
`O=C(c1ccccc1)N1CCN(C(=O)c2cc3ccccc3o2)CC1` gave CCR6 antag 4, APJ ag -5, APJ antagonist -1, EBI2 antag 70*, CXCR6 inh 0, EBI2 conf 55*, EBI2 ag 2 and bGal cs 9.
`Cc1cccc(S(=O)(=O)c2c(N)n(/N=C/c3ccccc3)c3nc4ccccc4nc23)c1` gave CCR6 antag 7, APJ ag 1, APJ antagonist 9, EBI2 antag 17 and CXCR6 inh -5.
For O=[N+]([O-])c1c(Nc2ccccc2O)ccc2nonc12 the results were CCR6 antag 4, APJ ag -4, APJ antagonist -20, EBI2 antag -4 and CXCR6 inh 2.
For CC(C)c1ccc(NC(=O)Nc2nc(C(N)COCc3ccccc3)cs2)cc1 (stereo not given) the results were EBI2 antag 6 and CXCR6 inh -15.
CCOc1ccc(C=NNc2ccc(S(=O)(=O)Nc3ccccc3C(=O)O)cc2[N+](=O)[O-])cc1 was read as APJ ag -9, APJ antagonist 25, EBI2 antag 8 and CXCR6 inh 24.
`Cc1ccc(OCC(=O)N2CCN(S(=O)(=O)c3ccc4c(c3)OCCO4)CC2)c(C)c1` gave CCR6 antag 10, APJ ag -1, APJ antagonist 10, EBI2 antag 70*, CXCR6 inh 2, EBI2 conf 53*, EBI2 ag 2 and bGal cs 4.
CCN(CC)C(=O)CSc1nc2c(sc(=S)n2-c2ccccc2)c(=O)n1Cc1ccco1 was read as CCR6 antag 27, APJ ag -3, APJ antagonist 5, EBI2 antag 57*, CXCR6 inh 14, EBI2 conf 37, EBI2 ag 0 and bGal cs 8.
`Cc1cccc(C)c1N1C(=O)c2ccccc2NC(=O)C1C(=O)NCCc1ccccc1F` (stereo not given) gave EBI2 antag -14.
For COc1cccc(NC(=O)CN(C)C(=O)c2ccc3c(c2)CC(c2ccccc2)OC3=O)c1 (stereo not given) the results were CCR6 antag 26, APJ ag -2, APJ antagonist 6, EBI2 antag 33 and CXCR6 inh 4.
COc1ccc2cc(C(=O)N3CCN(c4ccccc4OC)CC3)[nH]c2c1 was read as CCR6 antag -10, APJ ag -4, APJ antagonist 10, EBI2 antag 74*, CXCR6 inh -13, EBI2 conf 49, EBI2 ag 2 and bGal cs 4.
For O=c1[nH]c(CN2CCN(S(=O)(=O)c3ccccc3C(F)(F)F)CC2)nc2sc3c(c12)CCCC3 the results were CCR6 antag 0, APJ ag -1, APJ antagonist 11, EBI2 antag 59*, CXCR6 inh -4, EBI2 conf 31, EBI2 ag 0 and bGal cs -11.
`Cc1ccc(OCC(=O)Nc2ccc(N3CCN(C(=O)c4ccc(C)cc4)CC3)cc2)cc1` gave CCR6 antag 12, APJ ag 6, APJ antagonist -14, EBI2 antag 57*, CXCR6 inh -1, EBI2 conf 15, EBI2 ag 1 and bGal cs 0.
For FC(F)(F)c1cccc(Cn2cnc(NC(=S)NCCc3ccccc3)n2)c1 the results were CCR6 antag 3, APJ ag -3, APJ antagonist -21, EBI2 antag 54*, CXCR6 inh -4, EBI2 conf 42, EBI2 ag 0 and bGal cs -17.
CC(=O)c1ccc(OCCCC(=O)N2CCN(S(=O)(=O)c3cccs3)CC2)cc1 was read as CCR6 antag 5, APJ ag 7, APJ antagonist -2, EBI2 antag 49*, CXCR6 inh -4, EBI2 conf 48, EBI2 ag -1 and bGal cs -14.
`COc1cc2nc(CN3CCN(C(C)=O)CC3)[nH]c(=O)c2cc1OC` gave CCR6 antag -7, APJ ag -1, APJ antagonist 8, EBI2 antag 3 and CXCR6 inh -3.
`Cc1cccc(NS(=O)(=O)c2ccc3[nH]c(=O)cc(C(=O)OC(C)C(=O)Nc4ccc([N+](=O)[O-])cc4)c3c2)c1` (stereo not given) gave CCR6 antag 26, APJ ag 0, APJ antagonist 18, EBI2 antag 47*, CXCR6 inh 1, EBI2 conf 38, EBI2 ag -1 and bGal cs 9.
For Cc1ccc(/C=C2\SC(=S)N(c3cccnc3)C2=O)cc1 the results were CCR6 antag 3, APJ ag -1, APJ antagonist -15, EBI2 antag 1 and CXCR6 inh -2.
`CC1=NN(C(N)=S)C(=O)C1N=Nc1ccc(O)cc1` (stereo not given) gave CCR6 antag 27, APJ ag -5, APJ antagonist 13, EBI2 antag -3 and CXCR6 inh 6.
